In ChEMBL document CHEMBL1146871, “Hydrazides of clozapine: a new class of D1 dopamine receptor subtype selective antagonists” (Bioorg Med Chem Lett, 2006):

How the values were obtained:
[1] = molecular target: T1, D(2) dopamine receptor (Homo sapiens, UniProt P14416); experiment: Displacement of [3H]methylspiperone from human dopamine D2 receptor expressed in CHO cells; type: cell-based
[2] = molecular target: D(1B) dopamine receptor (Homo sapiens, UniProt P21918); experiment: Binding affinity at dopamine D5 receptor
D(1B) dopamine receptor, sequence (P21918 whole entry): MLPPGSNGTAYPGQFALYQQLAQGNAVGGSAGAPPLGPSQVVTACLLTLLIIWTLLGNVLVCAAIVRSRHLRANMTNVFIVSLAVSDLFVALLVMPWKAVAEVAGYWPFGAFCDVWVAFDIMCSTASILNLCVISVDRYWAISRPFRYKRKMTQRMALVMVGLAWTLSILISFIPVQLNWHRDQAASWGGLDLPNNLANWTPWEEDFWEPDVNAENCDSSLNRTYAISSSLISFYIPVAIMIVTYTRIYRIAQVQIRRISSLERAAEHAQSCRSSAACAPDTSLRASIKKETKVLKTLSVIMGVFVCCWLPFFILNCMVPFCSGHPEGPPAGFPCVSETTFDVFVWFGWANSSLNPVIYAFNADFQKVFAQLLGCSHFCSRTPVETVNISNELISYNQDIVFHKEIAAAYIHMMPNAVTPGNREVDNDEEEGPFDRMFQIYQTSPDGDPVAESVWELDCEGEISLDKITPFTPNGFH

[3] = molecular target: T2, D(1A) dopamine receptor (Homo sapiens, UniProt P21728); experiment: Displacement of [3H]SCH 23390 from human dopamine D1 receptor expressed in CHO cells; type: cell-based
T2 sequence (P21728 whole entry): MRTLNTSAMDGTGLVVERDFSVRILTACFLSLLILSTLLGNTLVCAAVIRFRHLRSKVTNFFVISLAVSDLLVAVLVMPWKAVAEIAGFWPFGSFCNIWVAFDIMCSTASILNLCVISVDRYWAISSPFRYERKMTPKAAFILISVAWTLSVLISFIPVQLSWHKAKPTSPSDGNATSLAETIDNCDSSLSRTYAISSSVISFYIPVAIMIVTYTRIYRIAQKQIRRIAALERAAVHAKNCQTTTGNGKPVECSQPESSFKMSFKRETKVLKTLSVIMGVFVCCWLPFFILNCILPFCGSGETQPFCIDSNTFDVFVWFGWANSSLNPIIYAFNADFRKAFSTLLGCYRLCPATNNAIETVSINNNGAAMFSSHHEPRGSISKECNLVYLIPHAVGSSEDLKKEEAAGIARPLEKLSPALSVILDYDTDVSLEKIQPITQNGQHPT

[4] = molecular target: T2, D(1A) dopamine receptor; experiment: Activity at dopamine D1 receptor by cAMP assay; type: functional; conditions: for Activity: filed as antagonist
[5] = molecular target: T1, D(2) dopamine receptor; experiment: Binding affinity at dopamine D2 receptor
Method in brief: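 Membranes from cells stably expressing D2 receptor (4-7 pmol/mg protein; Ltk- cells in one passage, CHO in another), made by hypotonic lysis and 48,000g spin and stored at -80 °C. Incubated with 0.5 nM [3H]methylspiperone for 1 h at room temperature. Nonspecific binding set by 10 µM (-)-sulpiride. Rapid filtration, then scintillation counting. One-site competition fit; Ki is the mean of separate determinations.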

[6] = molecular target: T3, Alpha-2A adrenergic receptor (Homo sapiens, UniProt P08913); experiment: Binding affinity at adrenergic alpha2A receptor
T3 sequence (P08913 whole entry): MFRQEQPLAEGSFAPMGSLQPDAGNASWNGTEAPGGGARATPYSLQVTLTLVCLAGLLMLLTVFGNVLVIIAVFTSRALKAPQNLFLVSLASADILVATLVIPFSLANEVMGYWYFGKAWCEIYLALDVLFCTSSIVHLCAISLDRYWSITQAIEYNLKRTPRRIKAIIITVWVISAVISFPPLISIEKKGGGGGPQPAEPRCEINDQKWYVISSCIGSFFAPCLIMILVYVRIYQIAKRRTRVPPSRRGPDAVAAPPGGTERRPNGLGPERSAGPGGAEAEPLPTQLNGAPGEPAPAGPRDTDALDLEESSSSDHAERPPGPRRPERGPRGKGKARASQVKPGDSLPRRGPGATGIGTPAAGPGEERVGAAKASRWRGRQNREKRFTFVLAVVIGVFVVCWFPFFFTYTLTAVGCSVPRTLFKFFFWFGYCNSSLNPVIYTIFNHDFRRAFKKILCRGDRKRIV

[7] = molecular target: T4, D(4) dopamine receptor (Homo sapiens, UniProt P21917); experiment: Binding affinity at dopamine D4 receptor
T4 sequence (P21917 whole entry): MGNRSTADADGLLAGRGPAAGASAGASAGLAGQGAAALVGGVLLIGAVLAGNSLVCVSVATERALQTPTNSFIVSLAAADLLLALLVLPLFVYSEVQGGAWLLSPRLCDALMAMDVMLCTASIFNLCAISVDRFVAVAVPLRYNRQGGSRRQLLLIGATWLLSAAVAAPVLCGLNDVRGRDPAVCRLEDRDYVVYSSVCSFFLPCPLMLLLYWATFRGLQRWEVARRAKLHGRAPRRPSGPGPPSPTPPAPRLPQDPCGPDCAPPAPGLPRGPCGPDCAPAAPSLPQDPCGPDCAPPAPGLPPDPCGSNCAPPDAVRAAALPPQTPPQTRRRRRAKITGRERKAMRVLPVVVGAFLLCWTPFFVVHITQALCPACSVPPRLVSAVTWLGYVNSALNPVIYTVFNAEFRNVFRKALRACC

[8] = molecular target: 5-hydroxytryptamine receptor 2A (Homo sapiens, UniProt P28223); experiment: Binding affinity at 5HT2A receptor
5-hydroxytryptamine receptor 2A, sequence (P28223 whole entry): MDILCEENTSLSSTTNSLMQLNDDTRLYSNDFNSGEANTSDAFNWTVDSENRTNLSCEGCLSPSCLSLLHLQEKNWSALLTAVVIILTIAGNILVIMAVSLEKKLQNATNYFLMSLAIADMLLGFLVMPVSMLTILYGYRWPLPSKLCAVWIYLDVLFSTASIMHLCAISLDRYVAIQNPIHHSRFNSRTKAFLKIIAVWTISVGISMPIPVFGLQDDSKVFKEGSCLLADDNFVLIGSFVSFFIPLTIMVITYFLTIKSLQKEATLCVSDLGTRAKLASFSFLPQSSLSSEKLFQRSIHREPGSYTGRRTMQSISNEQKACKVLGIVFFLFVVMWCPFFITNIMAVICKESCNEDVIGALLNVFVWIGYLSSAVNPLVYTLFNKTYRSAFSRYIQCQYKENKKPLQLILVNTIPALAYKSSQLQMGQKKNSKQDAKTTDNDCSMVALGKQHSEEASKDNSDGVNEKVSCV

[9] = AUC in Sprague-Dawley rat plasma at 10 mg/kg, po; type: ADME, organism-based; design: dose 10 mg/kg, route oral
Method in brief: (§1)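 Single oral dose of 10 mg/kg to two male Sprague-Dawley rats. Blood drawn at several time points. Plasma levels of individual animals, generally within ±25% of the mean, were used to calculate PK parameters.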

[10] = Cmax in Sprague-Dawley rat plasma at 10 mg/kg, po; type: ADME, organism-based; design: dose 10 mg/kg, route oral; method in brief: as §1
[11] = Tmax in Sprague-Dawley rat plasma at 10 mg/kg, po; type: ADME, organism-based; design: dose 10 mg/kg, route oral; method in brief: as §1

T1 sequence (P14416 whole entry): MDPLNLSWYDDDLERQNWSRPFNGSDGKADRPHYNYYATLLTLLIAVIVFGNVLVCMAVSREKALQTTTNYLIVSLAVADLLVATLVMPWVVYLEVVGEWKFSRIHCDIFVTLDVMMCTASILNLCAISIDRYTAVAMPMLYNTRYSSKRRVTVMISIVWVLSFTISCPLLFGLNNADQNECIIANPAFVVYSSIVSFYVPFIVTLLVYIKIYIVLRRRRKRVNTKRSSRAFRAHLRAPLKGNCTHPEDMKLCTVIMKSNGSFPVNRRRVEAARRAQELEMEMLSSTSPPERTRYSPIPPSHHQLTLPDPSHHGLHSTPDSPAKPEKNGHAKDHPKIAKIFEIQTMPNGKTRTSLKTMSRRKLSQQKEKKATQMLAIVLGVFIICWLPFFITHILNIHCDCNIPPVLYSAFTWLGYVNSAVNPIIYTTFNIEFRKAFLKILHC

Row | SMILES | Ki [1] [nM] | Ki [2] [nM] | Ki [3] [nM] | Kb [4] [nM] | Activity [4] | Ki [5] [nM] | Ki [6] [nM] | Ki [7] [nM] | Ki [8] [nM] | AUC [9] [ng·h/mL] | Cmax [10] [ng/mL] | Tmax [11] [h]
1 | Cc1cccc(C)c1C(=O)NN1c2ccc(Cl)cc2N=C(N2CCN(C)CC2)c2ccccc21 | 287 | 31 | 3 | 2.8 | Antagonist | 287 | 791 | 1870 | 2.2 |  |  | 
2 | CN1CCN(C2=Nc3cc(Cl)ccc3N(NC(=O)c3cccc4ccccc34)c3ccccc32)CC1 | 458 | 105 | 3.8 | 2 | Antagonist | 458 | 882 | 977 | 1 | 12900 | 3570 | 1
3 | Cc1cccc(N)c1C(=O)NN1c2ccc(Cl)cc2N=C(N2CCN(C)CC2)c2ccccc21 | 1020 | 58 | 3.2 | 6.7 | Antagonist | 1020 | 456 | 4850 | 2.9 |  |  | 
4 | CN1CCN(C2=Nc3cc(Cl)ccc3N(NC(=O)c3ccccc3Cl)c3ccccc32)CC1 | 181 | 73 | 4 | 2.8 | Antagonist | 181 | 455 | 870 | 1 | 2660 | 821 | 1
5 | COc1cccc(OC)c1C(=O)NN1c2ccc(Cl)cc2N=C(N2CCN(C)CC2)c2ccccc21 | 340 | 38 | 1.6 | 0.7 | Antagonist | 340 | 169 | 1810 | 13.8 | 2670 | 802 | 0.5
6 | CN1CCN(C2=Nc3cc(Cl)ccc3N(NC(=O)c3c(N)cccc3Cl)c3ccccc32)CC1 | 496 | 53 | 2.6 | 1.7 | Antagonist | 496 | 327 | 808 | 0.9 |  |  | 
7 | CN1CCN(C2=Nc3cc(Cl)ccc3N(NC(=O)c3c(F)cccc3C(F)(F)F)c3ccccc32)CC1 | 383 | 7 | 2.5 | 2.3 | Antagonist | 383 | 2000 | 2000 | 1.2 |  |  | 
